Most compounds without a hit are left out; they make up all but 1.9% or so of the library.
SR-BI HDL uptake = inhibitors of mouse SR-BI mediated HDL lipid uptake; Q61009; ldlA[mSR-BI] CHO cells, DiI-HDL uptake fluorescence, 3 h; inhibition, % at 12.5 µM; 320,000 compounds, 0.96% hits; AID 488896;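 active means mean replicate inhibition of at least 70% and a set share of replicates each scoring 70 or more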;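 further: 0% = median of neutral control wells and 100% = median of positive control wells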
Rin1 Abl inh = human Rin1-Abl interaction inhibition | P00519+Q13671 | TR-FRET Rin1/Abl binding, biochemical | inhibition, % at 7.35 µM | 360,000 compounds, 0.4% hits | AID 588664; in the data active means inhibition above about 5%, passing the limit was not always enough
SR-BI uptake up = SR-BI HDL lipid transfer activation. AID 504775. 320,000 compounds, 0.096% hits. activation, % at 12.5 µM. CHO ldlA[mSR-BI] cells, DiI-HDL uptake fluorescence, 3 h; 100 = double the neutral-control signal;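 active means mean replicate activation of at least 60% and every replicate at or above 60%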;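 further: 0% = median plate neutral-control signal and 100% = twice that signal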
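Assay system: LDL receptor-deficient CHO ldlA cells overexpressing murine SR-BI / Medium: BSA-supplemented, HEPES-buffered Ham's F12, pH 7.4 / Probe or stimulus: DiI-labelled HDL at 10 µg/mL final / Timing: compound with DiI-HDL co-incubation, 3 h at 37 °C / Technique: bottom-read cell fluorescence after medium removal, ex 550/em 595 nm / Measure: HDL uptake via cellular fluorescence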
GRK2 inh = human GRK2 inhibition via aptamer displacement; P25098; bead flow cytometry, FAM-aptamer displacement from GRK2; inhibition of aptamer binding, % at 10 µM; 330,000 compounds, 0.59% hits; AID 488847;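 active means inhibition of aptamer binding above 40%, roughly 3 SD of noise, on plates passing a quality check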;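 further: median bead fluorescence of bound FAM aptamer so fluorescent compounds give negative values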
Target sequence (P25098 whole entry, looked up): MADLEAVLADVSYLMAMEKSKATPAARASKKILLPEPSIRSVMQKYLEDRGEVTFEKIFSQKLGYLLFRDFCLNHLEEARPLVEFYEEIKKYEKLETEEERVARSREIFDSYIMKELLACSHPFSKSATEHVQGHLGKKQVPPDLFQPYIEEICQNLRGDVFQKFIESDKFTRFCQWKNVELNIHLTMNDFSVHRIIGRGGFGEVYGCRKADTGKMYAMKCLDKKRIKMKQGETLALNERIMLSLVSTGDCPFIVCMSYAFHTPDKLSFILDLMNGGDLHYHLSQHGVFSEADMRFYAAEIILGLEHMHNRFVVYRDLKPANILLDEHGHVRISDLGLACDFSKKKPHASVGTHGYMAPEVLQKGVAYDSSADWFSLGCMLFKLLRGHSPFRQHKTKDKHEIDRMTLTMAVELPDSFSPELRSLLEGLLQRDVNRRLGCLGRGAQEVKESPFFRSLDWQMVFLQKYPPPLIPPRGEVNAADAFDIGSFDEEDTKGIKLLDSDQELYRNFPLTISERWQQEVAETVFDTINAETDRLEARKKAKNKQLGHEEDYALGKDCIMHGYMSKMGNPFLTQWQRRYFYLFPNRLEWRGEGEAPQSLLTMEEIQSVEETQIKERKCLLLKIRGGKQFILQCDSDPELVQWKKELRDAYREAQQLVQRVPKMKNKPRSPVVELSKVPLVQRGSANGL
Starred values were filed as active, the others as inactive; . = not tested or not shown.

SMILES	SR-BI HDL uptake	Rin1 Abl inh	SR-BI uptake up	GRK2 inh
CC(C)(C)OC(=O)C[C@H]1C/C=C\C[C@@H](CC(=O)NCCO)C(=O)NCCOC1=O	-12.5	1.1	12.5	0.0
CCN1C(=O)CC(c2ccccc2)N(C2CCCC2)c2nc(Nc3ccc(C(=O)NC4CCN(C)CC4)cc3OC)ncc21 (centres undefined)	32.5	10.4*	-32.5	0.0
CCOC(=O)c1c(NC(C)=O)sc2c(OCC(O)CN(CC)CC)c(Br)ccc12 (centres undefined)	82.7*	-0.1	-82.7	0.0
Cc1noc(C)c1S(=O)(=O)N1CCCC(C(=O)NCc2ccccc2Cl)C1 (centres undefined)	-5.9	1.1	5.9	0.0
O=C1Nc2ccc(Br)cc2/C1=C/C(=O)c1ccc2c(c1)OCO2	75.0*	0.6	-75.0	2.0
O=c1oc2c(O)c(O)cc3c(=O)oc4c(O)c(O)cc1c4c23	-5.3	60.5*	5.3	84.0*
CCC(C)NCC(=O)Nc1cc(S(=O)(=O)N(CC)c2ccccc2)ccc1Cl (centres undefined)	72.1*	-3.1	-72.1	0.0
CCN(CC)C(=O)C1=C(C)N(CCCN2CCCC2=O)C(=O)C(CC(=O)NCCCN(C)C)C1 (centres undefined)	.	0.7	.	.
O=S(=O)(Nc1ccccc1OC(F)F)c1ccc(S(=O)(=O)N2CCCC2)cc1	-25.2	1.5	25.2	0.0
CCc1ccc(NC(=O)c2ccc(OC)c([N+](=O)[O-])c2)cc1	76.1*	1.1	-76.1	5.0
Cc1cc(Br)ccc1-n1[nH]c(C)c(C=Nc2cccc3nsnc23)c1=O	77.1*	0.8	-77.1	8.0
CC1CCN(C(=O)COC(=O)c2cc([N+](=O)[O-])ccc2N2CCOCC2)CC1	8.3	5.0	-8.3	0.0
O=C(O)CNC(=O)/C(=C\c1ccc2c(c1)OCO2)NC(=O)c1ccc(Br)cc1	-3.0	0.8	3.0	0.0
COc1ccc(-c2nc(-c3ccccc3)c(-c3cc([N+](=O)[O-])ccc3C)[nH]2)cc1OC	59.2	0.3	-59.2	1.0
CC(=O)c1ccc2c(c1)CC1(C2)Cc2cc3c(cc2C1)C(=O)CC3 (centres undefined)	2.3	2.2	-2.3	.
Cc1ccc(NC(=O)Cc2c(O)c3ccccc3[nH]c2=O)c(C)c1	-30.2	-2.2	30.2	2.0
COc1ccccc1NC(=O)c1cc2c(cc1Cl)N1CCCCCC1=NS2(=O)=O	62.1	-0.6	-62.1	0.0
N#C/C(=C/c1ccc(-c2ccc([N+](=O)[O-])cc2)o1)C(=O)Nc1nc(-c2cccs2)cs1	87.6*	4.3	-87.6	.
CNC(=O)c1ccc(-c2sc3nc(N4CCOCC4)c4c(c3c2N)CCCC4)o1	86.8*	4.1	-86.8	4.0
O=C(N/N=C/C1=C(N2CCOCC2)C(=C\c2ccccc2)/CC1)Nc1ccccc1	73.9*	1.4	-73.9	6.0
COc1ccc(-c2[nH]c(-c3ccc(C)cc3)nc2SCC(=O)Nc2nccs2)cc1	68.6	1.5	-68.6	0.0
CN=c1scc(-c2cccs2)n1/N=C/c1ccccc1O	20.1	1.8	-20.1	0.0
COc1cccc2[nH]c(C(=O)NC(C)c3ccccc3)cc12 (centres undefined)	-0.1	0.6	0.1	0.0
O=C(COC(=O)CCc1c[nH]c(=O)[nH]1)Nc1cccc(Cl)c1	-5.2	11.1*	5.2	0.0
CCOc1ccccc1N(CC(=O)Nc1c(C)n(C)n(-c2ccccc2)c1=O)S(=O)(=O)c1ccccc1	-71.5	2.0	71.5*	0.0
SMILES	SR-BI HDL uptake	Rin1 Abl inh	SR-BI uptake up	GRK2 inh
O=C(CSc1nc2cc(Cl)ccc2s1)NCC1CCCO1 (centres undefined)	6.4	3.1	-6.4	0.0
CCN(CC(=O)Nc1ccccc1OC)C(=O)CCOc1ccc(C(C)(C)C)cc1	6.3	0.8	-6.3	0.0
Cc1ccc(NC(=O)CN(C)C(=O)COC(=O)[C@@H](NC(=O)c2ccccc2F)C(C)C)cc1	13.4	2.7	-13.4	0.0
Cc1[nH]c2ccccc2c1/C=N/Nc1nc(Nc2ccccc2)nc(N2CCOCC2)n1	129.9*	0.3	-129.8	2.0
C=CCOC(=O)C1=C(C)NC(=S)NC1/C=C/c1ccccc1 (centres undefined)	81.8*	-3.8	-81.8	9.0
O=c1[nH]c(CN2CCN(S(=O)(=O)c3ccc(Cl)cc3)CC2)nc2cc(Cl)ccc12	-12.9	3.4	12.9	6.0
N#CC1=C(N)NC(SCC(=O)c2ccc(Br)cc2)=C(C#N)C12CCCCC2	25.7	3.9	-25.7	6.0
Cc1ccc2c(c1)CCO[C@@]21O[C@H](CCO)C[C@H](O)[C@H]1O	.	-2.7	.	.
Cc1cc(O)ccc1C1(c2ccc(O)cc2C)OC(=O)c2ccccc21	-4.5	0.8	4.5	0.0
CC1CC(C)(C)CC2(C1)NC(=O)N(CC(=O)Nc1ccc(N3CCCCC3)cc1)C2=O (centres undefined)	73.3*	-0.9	.	4.0
Cc1nn(Cc2ccccc2Cl)c(C)c1NC(=O)c1ccn(C)n1	-19.7	0.6	19.7	1.0
COc1cc(C(=O)Nc2ccc(N3CCN(C(=O)c4ccc(C)cc4)CC3)cc2)cc(OC)c1OC	76.1*	0.2	.	3.0
CCC(=O)NC(=S)Nc1cccc(NC(=O)c2ccc(Cl)cc2Cl)c1	80.8*	-1.7	-80.8	1.0
COCCN(C(=O)c1cc(-c2ccccc2Cl)nc2ccccc12)c1c(N)n(CC(C)C)c(=O)[nH]c1=O	24.7	7.7	-24.7	.
O=C1c2cc3c(cc2CCC1c1ccc2c(c1)OCO2)OCO3 (centres undefined)	.	2.0	.	.
COc1ccc(OC)c(/C=N\NC(=O)c2ccc(-c3ccccc3)cc2)c1	77.5*	-0.1	.	0.0
CC(=O)NCCOC(=O)Nc1sc(=S)n(C)c1C	23.2	2.6	-23.2	3.0
Cc1ccc(C(=O)c2cc([N+](=O)[O-])ccc2N2CCOCC2)c(C)c1	81.0*	-3.1	-81.0	0.0
COc1cc(/C=N/Nc2nc(Nc3ccccc3)nc(N3CCOCC3)n2)ccc1OC(=O)c1ccco1	72.6*	3.1	-72.6	2.0
O=C1c2ccccc2C(=O)N1/N=C/c1ccc(O)c(O)c1O	-9.6	65.4*	9.7	.
O=c1c2cccnc2[nH]c(=S)n1CCC1=CCCCC1	-1.8	0.5	1.8	70.0*
COc1cccc(/C=N/NC(=O)C(=O)Nc2ccccc2OC(F)(F)C(F)F)c1O	109.6*	-6.2	-109.6	2.0
COc1cccc(/C=N/NC(=O)c2[nH]c(C)c(C(=O)N/N=C/c3cccc(OC)c3O)c2C)c1O	124.8*	-3.5	-124.8	0.0
O=C1OC2(c3ccccc31)c1cc(I)c(O)c(I)c1Oc1c2cc(I)c(O)c1I	.	.	.	76.0*
Cc1cccc(C)c1NC(=O)CN(C)C(=O)CCc1nc2sc3c(c2c(=O)[nH]1)CCCC3	2.4	-1.6	-2.4	3.0
CSCC[C@H](NC(=O)c1cc([N+](=O)[O-])ccc1Cl)c1nc2ccccc2[nH]1	9.2	4.1	-9.2	4.0
COc1ccc(NC(=O)C(=O)NCCN2CCN(C(=O)c3ccc(C(C)(C)C)cc3)CC2)cc1	76.8*	3.5	-76.8	3.0

Source: PubChem BioAssay (several laboratories)
